Test results reported in ChEMBL document CHEMBL1154716, “Synthesis of some new S-triazine based chalcones and their derivatives as potent antimicrobial agents” (2010).
Converted amounts (≈) assume the structure as drawn. The source made the active and inactive calls. No cut-off for these calls is given here.

How the values were obtained:
Bacillus cereus [1] = assay: Antimicrobial activity against Bacillus cereus at 10 ug/disk after 24 hrs by disk diffusion assay; type: functional
Procedure, shortened: (§1)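 Disc diffusion on 4 mm filter discs. Bacteria are grown overnight in LB at 28 C, then adjusted in saline to 1.0 × 10^5 cfu/ml. The suspension is mixed into top agar over peptone agar plates. Plates are incubated 24 h at 28 C, and growth-inhibition zone diameter is measured. Streptomycin and ampicillin controls are applied from a 1 mg/ml stock. Tests are done in duplicate.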

Enterobacter cloacae [2] = assay: Antimicrobial activity against Enterobacter cloacae after 24 hrs by microdilution technique; type: functional
Procedure, shortened: (§2)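 Broth microdilution in LB medium. Inoculum is 1.0 × 10^4 cfu per well, from a saline-adjusted suspension of 1.0 × 10^5 cfu/ml. Compounds are dissolved in DMSO. Incubated 24 h at 28 C. MIC is the lowest concentration with no visible growth under a binocular microscope. MBC is read by subculture into fresh broth for 72 h, with no growth taken as 99.5% kill. OD is read at 655 nm.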

Listeria monocytogenes [3] = assay: Antimicrobial activity against Listeria monocytogenes at 1 umol/disk after 24 hrs by disk diffusion assay; type: functional; procedure, shortened: as §1
Staphylococcus aureus [4] = assay: Antimicrobial activity against Staphylococcus aureus at 1 umol/spot after 18 hrs by TLC-bioautographic method; type: functional
Procedure, shortened: (§3)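 TLC bioautography. Samples are spotted on silica gel TLC plates, then sprayed with bacteria (1.0 × 10^5 cfu/ml) in tryptic soy broth. Plates are incubated 18 h at 37 C and sprayed with 3% aqueous p-iodonitrotetrazolium violet. After a further 3 h, growth is stopped with 70% EtOH. White zones on a pink background are scored as inhibition-zone diameter with standard errors.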

Enterobacter cloacae [5] = assay: Antimicrobial activity against Enterobacter cloacae at 1 umol/disk after 24 hrs by disk diffusion assay; type: functional; procedure, shortened: as §1
Salmonella typhimurium [6] = assay: Antimicrobial activity against Salmonella Typhimurium at 1 umol/disk after 24 hrs by disk diffusion assay; type: functional, organism-based; settings: Salmonella enterica subsp. enterica serovar Typhimurium; procedure, shortened: as §1
Enterobacter cloacae [7] = assay: Antimicrobial activity against Enterobacter cloacae at 10 ug/disk after 24 hrs by disk diffusion assay; type: functional; procedure, shortened: as §1
Listeria monocytogenes [8] = assay: Antimicrobial activity against Listeria monocytogenes at 10 ug/disk after 24 hrs by disk diffusion assay; type: functional; procedure, shortened: as §1
Micrococcus flavus [9] = assay: Antimicrobial activity against Micrococcus flavus after 24 hrs by microdilution technique; type: functional; procedure, shortened: as §2
Escherichia coli [10] = assay: Antimicrobial activity against Escherichia coli at 1 umol/spot after 18 hrs by TLC-bioautographic method; type: functional; procedure, shortened: as §3
Staphylococcus aureus [11] = assay: Antimicrobial activity against Staphylococcus aureus after 24 hrs by microdilution technique; type: functional; procedure, shortened: as §2
Micrococcus flavus [12] = assay: Antimicrobial activity against Micrococcus flavus at 10 ug/disk after 24 hrs by disk diffusion assay; type: functional; settings: read-out: IZ; procedure, shortened: as §1
Pseudomonas aeruginosa [13] = assay: Antimicrobial activity against Pseudomonas aeruginosa at 1 umol/disk after 24 hrs by disk diffusion assay; type: functional; procedure, shortened: as §1
Staphylococcus aureus [14] = assay: Antimicrobial activity against Staphylococcus aureus at 10 ug/disk after 24 hrs by disk diffusion assay; type: functional; procedure, shortened: as §1
Salmonella typhimurium [15] = assay: Antimicrobial activity against Salmonella Typhimurium at 10 ug/disk after 24 hrs by disk diffusion assay; type: functional, organism-based; settings: Salmonella enterica subsp. enterica serovar Typhimurium; procedure, shortened: as §1
Escherichia coli [16] = assay: Antimicrobial activity against Escherichia coli at 10 ug/disk after 24 hrs by disk diffusion assay; type: functional; procedure, shortened: as §1
Staphylococcus aureus [17] = assay: Antimicrobial activity against Staphylococcus aureus at 1 umol/disk after 24 hrs by disk diffusion assay; type: functional; procedure, shortened: as §1
Bacillus cereus [18] = assay: Antimicrobial activity against Bacillus cereus after 24 hrs by microdilution technique; type: functional; procedure, shortened: as §2
Salmonella typhimurium [19] = assay: Antimicrobial activity against Salmonella Typhimurium after 24 hrs by microdilution technique; type: functional, Salmonella enterica subsp. enterica serovar Typhimurium; settings: Salmonella enterica; procedure, shortened: as §2
Bacillus cereus [20] = assay: Antimicrobial activity against Bacillus cereus at 1 umol/disk after 24 hrs by disk diffusion assay; type: functional; procedure, shortened: as §1
Listeria monocytogenes [21] = assay: Antimicrobial activity against Listeria monocytogenes after 24 hrs by microdilution technique; type: functional; procedure, shortened: as §2
Escherichia coli [22] = assay: Antimicrobial activity against Escherichia coli after 24 hrs by microdilution technique; type: functional; procedure, shortened: as §2
Pseudomonas aeruginosa [23] = assay: Antimicrobial activity against Pseudomonas aeruginosa at 1 umol/spot after 18 hrs by TLC-bioautographic method; type: functional; procedure, shortened: as §3
Escherichia coli [24] = assay: Antimicrobial activity against Escherichia coli at 1 umol/disk after 24 hrs by disk diffusion assay; type: functional; procedure, shortened: as §1
Pseudomonas aeruginosa [25] = assay: Antimicrobial activity against Pseudomonas aeruginosa after 24 hrs by microdilution technique; type: functional; procedure, shortened: as §2
Micrococcus flavus [26] = assay: Antimicrobial activity against Micrococcus flavus at 1 umol/disk after 24 hrs by disk diffusion assay; type: functional; procedure, shortened: as §1
Listeria monocytogenes [27] = assay: Antimicrobial activity against Listeria monocytogenes at 1 umol/spot after 18 hrs by TLC-bioautographic method; type: functional; procedure, shortened: as §3
Enterobacter cloacae [28] = assay: Antimicrobial activity against Enterobacter cloacae at 1 umol/spot after 18 hrs by TLC-bioautographic method; type: functional; procedure, shortened: as §3
Bacillus cereus [29] = assay: Antimicrobial activity against Bacillus cereus at 1 umol/spot after 18 hrs by TLC-bioautographic method; type: functional; procedure, shortened: as §3
Pseudomonas aeruginosa [30] = assay: Antimicrobial activity against Pseudomonas aeruginosa at 10 ug/disk after 24 hrs by disk diffusion assay; type: functional; procedure, shortened: as §1
Salmonella typhimurium [31] = assay: Antimicrobial activity against Salmonella Typhimurium at 1 umol/spot after 18 hrs by TLC-bioautographic method; type: functional, Salmonella enterica subsp. enterica serovar Typhimurium; procedure, shortened: as §3
Micrococcus flavus [32] = assay: Antimicrobial activity against Micrococcus flavus at 1 umol/spot after 18 hrs by TLC-bioautographic method; type: functional; procedure, shortened: as §3

SMILES	inhibition zone (IZ) (Bacillus cereus [1])	MBC (Enterobacter cloacae [2]) [µM]	MIC (Enterobacter cloacae [2]) [µM]	inhibition zone (IZ) (Listeria monocytogenes [3])	inhibition zone (IZ) (Staphylococcus aureus [4])	inhibition zone (IZ) (Enterobacter cloacae [5])	inhibition zone (IZ) (Salmonella typhimurium [6])	inhibition zone (IZ) (Enterobacter cloacae [7])	inhibition zone (IZ) (Listeria monocytogenes [8])	MBC (Micrococcus flavus [9]) [µM]	MIC (Micrococcus flavus [9]) [µM]	inhibition zone (IZ) (Escherichia coli [10])	MBC (Staphylococcus aureus [11]) [µM]	MIC (Staphylococcus aureus [11]) [µM]	zone of inhibition at 10 µg/disc (Micrococcus flavus [12]) [mm]	inhibition zone (IZ) (Pseudomonas aeruginosa [13])	inhibition zone (IZ) (Salmonella typhimurium [15])	inhibition zone (IZ) (Staphylococcus aureus [17])	MBC (Bacillus cereus [18]) [µM]	MIC (Bacillus cereus [18]) [µM]	further results
CC(=O)N1N=C(c2ccc(Nc3nc(Nc4ccccc4)nc(Nc4ccccc4)n3)cc2)CC1c1ccc([N+](=O)[O-])cc1 (stereo not given)	inactive	684 (≈ 401 µg/mL)	684 (≈ 401 µg/mL)	inactive	inactive	inactive	inactive	inactive	inactive	342 (≈ 200 µg/mL)	171 (≈ 100 µg/mL)	inactive	342 (≈ 200 µg/mL)	171 (≈ 100 µg/mL)	10	inactive	inactive	inactive	171 (≈ 100 µg/mL)	85 (≈ 49.8 µg/mL)	inhibition zone (IZ) (Staphylococcus aureus [14]): inactive; inhibition zone (IZ) (Escherichia coli [16]): inactive; MBC (Salmonella typhimurium [19]): 684 µM (≈ 401 µg/mL); MIC (Salmonella typhimurium [19]): 684 µM (≈ 401 µg/mL); inhibition zone (IZ) (Bacillus cereus [20]): inactive; MBC (Listeria monocytogenes [21]): 684 µM (≈ 401 µg/mL); MIC (Listeria monocytogenes [21]): 684 µM (≈ 401 µg/mL); MBC (Escherichia coli [22]): 342 µM (≈ 200 µg/mL); MIC (Escherichia coli [22]): 171 µM (≈ 100 µg/mL); inhibition zone (IZ) (Pseudomonas aeruginosa [23]): inactive; inhibition zone (IZ) (Escherichia coli [24]): inactive; MBC (Pseudomonas aeruginosa [25]): 684 µM (≈ 401 µg/mL); MIC (Pseudomonas aeruginosa [25]): 684 µM (≈ 401 µg/mL); inhibition zone (IZ) (Micrococcus flavus [26]): 0.04 millimeter; inhibition zone (IZ) (Listeria monocytogenes [27]): 0.09 millimeter; inhibition zone (IZ) (Enterobacter cloacae [28]): 0.09 millimeter; inhibition zone (IZ) (Bacillus cereus [29]): 0.1 millimeter; inhibition zone (IZ) (Pseudomonas aeruginosa [30]): inactive; inhibition zone (IZ) (Salmonella typhimurium [31]): 0.1 millimeter; inhibition zone (IZ) (Micrococcus flavus [32]): 0.07 millimeter
Nc1nc(-c2ccc(Nc3nc(Nc4ccccc4)nc(Nc4ccccc4)n3)cc2)cc(-c2ccco2)n1	inactive	390 (≈ 200 µg/mL)	195 (≈ 100 µg/mL)	inactive	0.06 millimeter	inactive	inactive	inactive	inactive	390 (≈ 200 µg/mL)	195 (≈ 100 µg/mL)	0.08 millimeter	390 (≈ 200 µg/mL)	195 (≈ 100 µg/mL)	6	inactive	inactive	inactive	390 (≈ 200 µg/mL)	195 (≈ 100 µg/mL)	inhibition zone (IZ) (Staphylococcus aureus [14]): inactive; zone of inhibition at 10 µg/disc (Escherichia coli [16]; read-out: IZ): 10 mm; MBC (Salmonella typhimurium [19]): 390 µM (≈ 200 µg/mL); MIC (Salmonella typhimurium [19]): 195 µM (≈ 100 µg/mL); inhibition zone (IZ) (Bacillus cereus [20]): inactive; MBC (Listeria monocytogenes [21]): 780 µM (≈ 401 µg/mL); MIC (Listeria monocytogenes [21]): 780 µM (≈ 401 µg/mL); MBC (Escherichia coli [22]): 390 µM (≈ 200 µg/mL); MIC (Escherichia coli [22]): 195 µM (≈ 100 µg/mL); inhibition zone (IZ) (Pseudomonas aeruginosa [23]): inactive; inhibition zone (IZ) (Escherichia coli [24]): 0.05 millimeter; MBC (Pseudomonas aeruginosa [25]): 780 µM (≈ 401 µg/mL); MIC (Pseudomonas aeruginosa [25]): 780 µM (≈ 401 µg/mL); inhibition zone (IZ) (Micrococcus flavus [26]): 0.03 millimeter; inhibition zone (IZ) (Listeria monocytogenes [27]): 0.08 millimeter; inhibition zone (IZ) (Enterobacter cloacae [28]): 0.08 millimeter; inhibition zone (IZ) (Bacillus cereus [29]): inactive; inhibition zone (IZ) (Pseudomonas aeruginosa [30]): inactive; inhibition zone (IZ) (Salmonella typhimurium [31]; Salmonella enterica subsp. enterica serovar Typhimurium): inactive; inhibition zone (IZ) (Micrococcus flavus [32]): 0.07 millimeter
Nc1nc(-c2ccc(Cl)cc2)cc(-c2ccc(Nc3nc(Nc4ccccc4)nc(Nc4ccccc4)n3)cc2)n1	inactive	179 (≈ 99.9 µg/mL)	89.5 (≈ 49.9 µg/mL)	inactive	0.04 millimeter	inactive	inactive	inactive	inactive	358 (≈ 200 µg/mL)	179 (≈ 99.9 µg/mL)	0.08 millimeter	358 (≈ 200 µg/mL)	179 (≈ 99.9 µg/mL)	9	inactive	inactive	0.04	179 (≈ 99.9 µg/mL)	89.5 (≈ 49.9 µg/mL)	zone of inhibition at 10 µg/disc (Staphylococcus aureus [14]; read-out: IZ): 7 mm; inhibition zone (IZ) (Escherichia coli [16]): inactive; MBC (Salmonella typhimurium [19]): 358 µM (≈ 200 µg/mL); MIC (Salmonella typhimurium [19]): 179 µM (≈ 99.9 µg/mL); inhibition zone (IZ) (Bacillus cereus [20]): inactive; MBC (Listeria monocytogenes [21]): 716 µM (≈ 400 µg/mL); MIC (Listeria monocytogenes [21]): 358 µM (≈ 200 µg/mL); MBC (Escherichia coli [22]): 179 µM (≈ 99.9 µg/mL); MIC (Escherichia coli [22]): 89.5 µM (≈ 49.9 µg/mL); inhibition zone (IZ) (Pseudomonas aeruginosa [23]): inactive; inhibition zone (IZ) (Escherichia coli [24]): inactive; MBC (Pseudomonas aeruginosa [25]): 358 µM (≈ 200 µg/mL); MIC (Pseudomonas aeruginosa [25]): 179 µM (≈ 99.9 µg/mL); inhibition zone (IZ) (Micrococcus flavus [26]): 0.05 millimeter; inhibition zone (IZ) (Listeria monocytogenes [27]): 0.08 millimeter; inhibition zone (IZ) (Enterobacter cloacae [28]): inactive; inhibition zone (IZ) (Bacillus cereus [29]): 0.09 millimeter; inhibition zone (IZ) (Pseudomonas aeruginosa [30]): inactive; inhibition zone (IZ) (Salmonella typhimurium [31]): 0.07 millimeter; inhibition zone (IZ) (Micrococcus flavus [32]): 0.07 millimeter
